M1 PAM – positive allosteric modulators of human M1 muscarinic receptor | AID 588819 | 0.088% of 360,000 active | P11229 | CHO-K1 hM1, Fluo-8 calcium fluorescence, ACh EC20; 0% = ACh EC20, 100% = maximal ACh | activation, % at 3 µM; in the data active = activation above about 19%, passing the limit was not always enough
CHRM5 antagonist – blocks acetylcholine activation of human M5 receptor; P08912; CHO-hM5 cells, Fluo-8 calcium fluorescence, ACh EC80; inhibition, % at 3 µM; 0.59% of 360,000 active; AID 624040;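 active = inhibition above a per-plate cutoff, the mean of that plate's test compounds plus 3 SD, cut at about 27% in these data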;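 note: 0% = acetylcholine EC80 with DMSO and 100% = DMSO without agonist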
Target sequence (P08912 whole entry, looked up): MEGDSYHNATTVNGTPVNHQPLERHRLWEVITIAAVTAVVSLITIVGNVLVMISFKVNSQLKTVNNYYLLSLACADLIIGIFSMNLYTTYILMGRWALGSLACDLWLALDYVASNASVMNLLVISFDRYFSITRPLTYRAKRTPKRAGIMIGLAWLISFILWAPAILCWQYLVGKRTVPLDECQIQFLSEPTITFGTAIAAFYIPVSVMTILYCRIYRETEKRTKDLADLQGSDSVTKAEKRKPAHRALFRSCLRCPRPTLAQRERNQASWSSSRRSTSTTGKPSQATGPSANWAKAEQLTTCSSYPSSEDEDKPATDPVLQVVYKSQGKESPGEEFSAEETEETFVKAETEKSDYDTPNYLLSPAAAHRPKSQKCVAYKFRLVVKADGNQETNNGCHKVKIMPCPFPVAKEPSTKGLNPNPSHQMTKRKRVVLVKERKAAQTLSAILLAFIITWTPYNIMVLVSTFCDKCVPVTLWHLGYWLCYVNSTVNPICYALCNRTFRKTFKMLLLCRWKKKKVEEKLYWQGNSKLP
CHRM5 PAM – potentiates acetylcholine response at human M5 receptor; CHO-K1 hM5, Fluo-8 calcium, ACh EC20 PAM; 0% = ACh EC20, 100% = ACh EC100; 0.3% of 360,000 active; AID 624038; activation, % at 3 µM;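 active = activation above the run cutoff, the mean activation of all test compounds plus 3 SD, cut at about 18% in these data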
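system = human M5 receptor in CHO-K1 cells | reagent = EC20 acetylcholine as agonist stimulus | compound dosing = single-point, 3 µM nominal | incubation = Fluo-8 loading 80 min at 37 °C plus 30 min room temperature | detection = Fluo-8 calcium dye fluorescence, kinetic read | benchmarks = low control EC20 acetylcholine (0%), high control EC100 acetylcholine (100%)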
M1 ag – human M1 muscarinic receptor agonism; CHO-K1 hM1, Fluo-8 calcium fluorescence, agonist mode; 0% DMSO, 100% acetylcholine EC100; activation, % at 3 µM; 0.33% of 360,000 active; AID 588814;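 active = activation above the run's mean compound activation plus 3 SD, cut at about 16% in these data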;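 note: peak over basal fluorescence ratio within a 140 s kinetic read after compound addition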
M1 antag – antagonists of human M1 muscarinic receptor; P11229; CHO-K1 hM1, Fluo-8 calcium fluorescence, ACh EC80 antagonist; inhibition, % at 3 µM; 1.3% of 360,000 active;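 active = percent inhibition above its own plate's cutoff, namely the mean of that plate's compound wells plus 3 SD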;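 note: peak over basal fluorescence ratio during 140 s after agonist addition; 0% = ACh EC80 plus DMSO and 100% = DMSO alone without agonist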
M5 ag – CHRM5 agonism in calcium assay | P08912 | CHO-K1 hM5 cells, Fluo-8 calcium fluorescence; 0% DMSO wells, 100% maximal acetylcholine response | activation, % at 3 µM | 0.19% of 360,000 active;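 active = activation above the run's mean over test compounds plus 3 SD, cut at about 23% in these data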;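 note: signal is peak over basal fluorescence ratio across the kinetic read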
* marks the source's active call; other numbers are inactive results; · = not tested or not shown; ! = a repeat was not active. Hits are enriched below; roughly 2% of the tested compounds scored in any of these assays.

SMILES	M1 PAM	CHRM5 antagonist	CHRM5 PAM	M1 ag	M1 antag	M5 ag
CN(C)CCCNC(=O)N1c2ccccc2Sc2ccccc21	-28.2	100.1*	-34.1	-10.8	100.3*	-24.1
COC(=O)C[C@@H]1CC[C@@H](NS(=O)(=O)c2cccc(OC)c2)[C@@H](CO)O1	·	-2.6	9.0	·	·	-0.1
CC1(C)OC(=O)CC1C(=O)NCc1ccccc1 (centres undefined)	-3.1	7.3	25.5*	-0.9	10.3	-3.6
COc1ccccc1N1C[C@@H]2C[C@@H](c3ccco3)N3CCC[C@@]23C1=O	2.7	0.4	-1.7	-15.7	0.4	-4.8
Cc1ccc(Cc2c(C(C)(C)C)nc3cc(C)c(Br)c(C)n23)cc1	-1.1	-7.6	7.3	-3.5	2.5	4.7
CC(C)CC1Nc2ncnc(N3CCN(c4ccccn4)CC3)c2N(Cc2ccc(Br)cc2)C1=O (centres undefined)	-24.6	2.3	-9.7	-11.9	40.1*!	-7.0
C=CCNC(=S)Nc1ccc(OC(F)F)c(Cl)c1	-11.9	28.6*	-13.7	-2.5	9.8	2.5
CCN(CC(=O)Nc1ccc(S(=O)(=O)N2CCOCC2)cc1)Cc1ccccc1	1.4	3.3	-0.2	-7.1	-7.3	-1.0
CC(C)(C)n1nnnc1C(c1ccccc1)N1CCN(CCN2CCOCC2)CC1 (centres undefined)	·	7.9	-10.2	·	·	-6.8
CC1CCCN(CCSc2ccc(Cl)cc2)C1 (centres undefined)	-25.0	10.1	-13.5	-6.8	36.9*	-9.4
CN1CCCN=C1COC(=O)C(O)(c1ccccc1)C1CCCCC1 (centres undefined)	-26.3	98.7*	-18.5	-7.6	99.0*	-1.6
NC(Cc1ccc(C(F)(F)F)cc1)c1csc(NC(=O)Nc2ccccc2Oc2ccccc2)n1 (centres undefined)	4.7	-1.4	2.1	5.2	-6.8	2.5
CN(CC(=O)N1CCCc2c1c(=O)oc1ccc(O)cc21)Cc1ccccc1	-25.7	4.5	1.2	-6.9	24.4*	-3.5
COC(=O)CCC(=O)Nc1ccc(S(=O)(=O)N2CCCCCC2)cc1	6.2	-6.6	18.6*	-6.5	-6.8	-1.4
CCCCCCCCN1C(=O)[C@H](CC(=O)NCc2ccc(OC)c(OC)c2)C[C@@]2(C(=O)OCC)CCCC=C12	·	-3.3	-5.2	·	·	-5.9
CN1CCN(C(=O)N(c2ccccc2)c2ccccc2)CC1	-13.9	0.5	-2.5	-7.8	23.6	-20.4
C[N+]1(CC2COC3(CCCCC3)O2)CCCCC1 (centres undefined)	-1.4	11.5	-7.5	-6.3	3.1	-18.6
CCCNC(=O)c1cc2c(c(-c3cccc(-c4cc5ccccc5o4)c3)n1)[C@H](CCO)N(C(=O)NC(C)C)C2	·	10.9	-20.5	·	·	2.2
CCOC(=O)[C@]12CCCC=C1N(Cc1ccc3c(c1)OCO3)C(=O)[C@H](CC(=O)N1CCN(C(=O)C3CC3)CC1)C2	·	6.5	-5.2	·	·	2.1
COCCN1C[C@@H](CO)O[C@@H](n2cnc3c(N(C)C)ncnc32)C1	14.4	4.3	0.9	1.0	-12.4	0.2
CC(CN1CCCCC1)OC(=O)C(C)(c1ccccc1)c1ccccc1 (centres undefined)	-20.7	39.7*	-54.3	-4.0	88.7*	-12.4
COC(=O)[C@]12CCCCC=C1N(Cc1ccc3c(c1)OCO3)C(=O)[C@H](CC(=O)NCc1ccc(OC)c(OC)c1)C2	·	16.0	-14.0	·	·	3.8
Cc1ccc(C(=O)N2C(=S)C(c3ccc(F)cc3)=NC23CCN(C)CC3)cc1	-26.9	20.9	-17.9	-7.7	55.7*	-9.6
COC(=O)[C@]12CCCCC=C1N(Cc1cccc3ccccc13)C(=O)[C@H](CC(=O)NCc1cccs1)C2	·	-3.3	-3.7	·	·	1.2
CC(CC(=O)N1CCN(c2cccc(Cl)c2)CC1)S(=O)(=O)c1ccc2c(c1)NC(=O)CO2 (centres undefined)	-21.2	9.5	-3.9	3.8	65.6*	-3.0
SMILES	M1 PAM	CHRM5 antagonist	CHRM5 PAM	M1 ag	M1 antag	M5 ag
CCOC(=O)C1CCCN(c2c(C(=O)c3ccccc3)cnc3ccccc23)C1 (centres undefined)	-22.7	20.6	-18.0	38.4*	30.0*	9.2
COc1ccccc1N(C)S(=O)(=O)c1ccc(C(=O)Nc2cccc(S(=O)(=O)N3CCOCC3)c2)cc1	-21.5	19.5	-23.6	-4.0	37.8*	1.1
CCN(CC)CCNC(=O)c1cc(S(=O)(=O)N2CCc3ccccc32)cn1C	-13.6	18.7	-14.8	-6.6	23.9	2.2
CN(C(=O)COC(=O)c1nc(-c2ccccc2)n(-c2ccccc2)n1)C1CCS(=O)(=O)C1 (centres undefined)	-21.2	-1.3	5.6	-4.1	64.3*	-10.6
CC(C)CN(C(=O)c1cccc(S(=O)(=O)N2CCN(Cc3ccccc3)CC2)c1)C1CCS(=O)(=O)C1 (centres undefined)	24.7*	2.5	-5.3	-1.4	-32.0	-2.7
C[C@@H]1CN([C@@H](C)CO)C(=O)c2cc(Br)cnc2O[C@H]1CN(C)C(=O)CCN1CCCCC1	-10.4	-2.7	2.3	-10.8	8.9	0.7
CN1CCN(CC(O)(c2ccc(Cl)cc2)c2ccc(Cl)cc2)CC1	-33.6	35.8*	-14.8	-12.0	72.1*	-8.5
Nc1nonc1-n1nnc(C(=O)N/N=C/c2ccco2)c1-c1ccccc1	14.7	-8.2	3.9	22.4*	-5.6	13.8
COc1ccc(OCC(=O)NCCNC(=O)c2cccnc2)cc1	2.8	47.5*	-8.2	-2.7	3.6	-1.4
Cc1ccc([N+](=O)[O-])cc1NC(=O)Nc1cccc(F)c1	-20.6	30.4*	-16.8	3.5	34.0	9.8
Nc1c(C(=O)NCc2ccc3c(c2)OCO3)nnn1Cc1ccc(Br)cc1	6.5	5.3	6.6	16.5*	-0.5	30.1*
COc1ccccc1[C@@]1(C)ON(c2ccccc2C(F)(F)F)C1=O	8.1	0.9	1.6	-3.6	-3.5	-1.9
CCOC(=O)N1CCN(CC(=O)N2c3ccccc3CCc3ccccc32)CC1	-4.5	1.9	2.0	1.7	15.1	2.6
C[C@@]12C(=O)Nc3cc(F)c(F)cc3C(=O)N1[C@H]1c3ccccc3OC[C@@H]1[C@@H]2c1ccccc1	-32.1	23.4	-38.3	-5.8	78.9*	-4.4
COc1ccc(S(=O)(=O)N[C@H]2CC[C@H](CCNC(=O)c3ccccc3F)O[C@@H]2CO)cc1	·	2.7	-3.9	·	·	0.8
Cc1cccc(C)c1Cn1c(C)c(C(=O)NCc2ccc([N+](=O)[O-])cc2)sc1=O	-14.4	18.7	-16.0	8.7	17.1	17.9

Assay outcomes (PubChem)
